According to ChEMBL document CHEMBL3414483, “New heterocyclic hybrids of pyrazole and its bioisosteres: design, synthesis and biological evaluation as dual acting antimalarial-antileishmanial agents” (Eur J Med Chem, 2015):
≈ marks a conversion by molar mass, not a printed value.

Tests used:
Mus musculus [1] = assay: Toxicity in mouse up to 100 mg/kg administered via parenteral route; format: organism-based; design: dose 100 mg/kg; conditions: in vivo
Procedure, shortened: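 Groups of six mice received intraperitoneal doses of 10, 25, 50, 75 and 100 mg/kg, with propylene glycol as the vehicle control.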

Mus musculus [2] = assay: Toxicity in mouse assessed as death at 25 to 300 mg/kg, po measured for 3 days; format: organism-based; design: dose 25-300 mg/kg, route oral; conditions: in vivo, 72 h
Procedure, shortened: (§1)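 Male mice (26-32 g), six per group, fasted overnight and weighed. Compounds given orally as suspension in 1% gum acacia at 25, 50, 100, 200 and 300 mg/kg/day; vehicle control at up to 1 ml/100 g. Mortality recorded after 24 h; weight and deaths followed over 3 days post-dosing.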

Plasmodium falciparum = assay: Antiplasmodial activity against chloroquine-resistant Plasmodium falciparum RKL9 infected in human RBC assessed as effect on schizont maturation after 24 hrs by Geimsa staining-based assay; format: functional, organism-based; conditions: RKL9, 24 h
Procedure, shortened: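 P. falciparum RKL9 in continuous culture in human B(+) RBC, parasitemia adjusted to 1-1.5%, RPMI 1640 with 10% AB(+) serum. Two-fold serial dilutions, compounds in ethanol (final ≤0.5%), 24 h at 37 °C, duplicate wells. Schizonts per 100 asexual parasites counted on Giemsa smears; % schizont maturation inhibition = (1 − Nt/Nc) × 100.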

Leishmania aethiopica [3] = assay: Antileishmanial activity against promastigote stage of Leishmania aethiopica after 24 hrs by alamar blue staining-based […]; format: functional, organism-based
Procedure, shortened: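 L. aethiopica promastigotes, 3 × 10^6 per well, given compounds from DMSO stocks in three-fold dilutions at 10 to 0.04 µg/ml (final DMSO ≤0.1%), in duplicate, at room temperature (21 ± 1 °C). Alamar blue (resazurin) was added after 24 h and absorbance read 48 h later at 540 and 630 nm. Negative control was parasites, medium and DMSO.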

Leishmania aethiopica [4] = assay: Antileishmanial activity against amastigote stage of Leishmania aethiopica after 72 hrs by resazurin staining-based fluorescence assay; format: functional, organism-based
Procedure, shortened: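 Axenic L. aethiopica amastigotes (50 µl of 2 × 10^7 cells/ml) exposed to serial dilutions at final 0.04–10 µg/ml for 72 h at 31 °C, humidified, 5% CO₂. Resazurin was added at 68 h and fluorescence read at 72 h (ex 530/em 590 nm). EC50 from sigmoidal dose–response fits, mean ± SD of triplicate experiments run in duplicate. Controls were medium alone and 1% DMSO.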

Mus musculus [5] = assay: Toxicity in mouse assessed as change in weight at 25 to 300 mg/kg, po measured for 3 days; format: organism-based; design: dose 25-300 mg/kg, route oral; conditions: in vivo, 72 h; procedure, shortened: as §1
Plasmodium berghei [6] = assay: Antimalarial activity against Plasmodium berghei str. ANKA infected in Swiss albino mouse assessed as supression of parasitemia at 0.048 mmol/kg/day, po qd for 3 days by microscopic analysis relative to control; format: functional
Procedure, shortened: (§2)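 Four-day suppressive test. Mice were infected iv on day 0 with 0.2 ml of 2 × 10^7 P. berghei ANKA-parasitized erythrocytes from a donor mouse, diluted in saline. From 2 h post-infection they were dosed orally at 0.048 mmol/kg/day for days 0–3, five mice per group. The vehicle was 7% Tween and 3% ethanol in water. On day 4, Giemsa smears were scored over 5 fields of about 100 RBC each. Suppression was calculated relative to the vehicle group, taken as 100%.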

Plasmodium berghei [7] = assay: Antimalarial activity against Plasmodium berghei str. ANKA infected in Swiss albino mouse assessed as parasitemia at 0.048 mmol/kg/day, po qd […] by microscopic analysis relative to control; format: functional; procedure, shortened: as §2
[8] = Toxicity in po dosed mouse; format: organism-based; conditions: in vivo; procedure, shortened: as §1
Plasmodium berghei [9] = assay: Antimalarial activity against Plasmodium berghei str. ANKA infected in Swiss albino mouse assessed as survival at 0.048 mmol/kg/day, po qd for 3 days by microscopic analysis relative to control; format: functional
Procedure, shortened: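 P. berghei ANKA infected mice, 4-day suppressive test. Day 0: 0.2 ml of 2 x 10^7 parasitized erythrocytes given i.v. (donor blood, 20-30% parasitemia, diluted in saline). Oral dosing at 0.048 mmol/kg/day from 2 h post-infection, then days 1-3 at 24 h intervals. Vehicle 7% Tween, 3% ethanol in water. Five mice/group. Survival time recorded per mouse; mean compared with vehicle group.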

Compound | Activity (Mus musculus [1]) | Activity (Mus musculus [2]) | IC50 (Plasmodium falciparum) [nM] | IC50 (Leishmania aethiopica [3]) [µg/mL] | IC50 (Leishmania aethiopica [4]) [µg/mL] | Activity (Mus musculus [5]) | Activity (Plasmodium berghei [6]) [%] | Activity (Plasmodium berghei [7]) [%] | MTD [8] [mg/kg] | Survival (Plasmodium berghei [9]) [days]
O=C(/C=C/c1cn(-c2ccc(Br)cc2)nc1-c1ccc([N+](=O)[O-])cc1)c1ccccc1 | Non-toxic | Non-toxic | 38.8 | 1.08 (≈ 2.28 µM) | 1.22 (≈ 2.57 µM) | Non-toxic | 96.51 | 3 | 300 | 16.22
Cc1ccc(-n2cc(/C=N/N=C3/SCC(=O)N3c3ccccc3)c(-c3ccc([N+](=O)[O-])cc3)n2)cc1 | Non-toxic | Non-toxic | 40.2 | 0.0201 (≈ 0.0405 µM) | 0.28 (≈ 0.564 µM) | Non-toxic | 96.51 | 3 | 300 | 16.62
O=[N+]([O-])c1ccc(-c2nn(-c3ccc(Br)cc3)cc2/C=N/NC(=S)Nc2ccccc2)cc1 | Non-toxic | Non-toxic | 38.4 | 0.0214 (≈ 0.041 µM) | 0.21 (≈ 0.403 µM) | Non-toxic | 94.19 | 5 | 300 | 14.84
Cc1ccc(-c2nn(-c3ccc(C)cc3)cc2C2CC(c3ccccc3)=NN2c2ccccc2)cc1 (stereo not given) | – | – | – | 3.09 (≈ 6.59 µM) | 1.78 (≈ 3.8 µM) | – | 69.77 | 26 | – | 10.82
Cc1ccc(-c2nn(-c3ccc(Br)cc3)cc2/C=N/NC(=S)Nc2ccccc2)cc1 | – | – | – | 3.62 (≈ 7.39 µM) | 2.41 (≈ 4.91 µM) | – | 65.12 | 30 | – | 8.84
CC(=O)N1N=C(c2ccccc2)CC1c1cn(-c2ccc(Br)cc2)nc1-c1ccc(C)cc1 (stereo not given) | Non-toxic | Non-toxic | 36.8 | 3.02 (≈ 6.05 µM) | 2.77 (≈ 5.55 µM) | Non-toxic | 96.51 | 3 | 300 | 16.4
CCC(=O)N1N=C(c2ccccc2)CC1c1cn(-c2ccc(C)cc2)nc1-c1ccc(C)cc1 (stereo not given) | – | – | – | 1.6 (≈ 3.57 µM) | 1.02 (≈ 2.27 µM) | – | 55.81 | 38 | – | 8.84
Cc1ccc(-c2nn(-c3ccc(C)cc3)cc2/C=N/NC(=S)Nc2ccccc2)cc1 | – | – | – | 3.01 (≈ 7.08 µM) | 2.26 (≈ 5.31 µM) | – | 60.47 | 34 | – | 9.23
Cc1ccc(-c2nn(-c3ccc(C)cc3)cc2/C=N/N=c2/scc(-c3ccc(Br)cc3)n2-c2ccccc2)cc1 | Non-toxic | Non-toxic | 41.8 | 0.0311 (≈ 0.0514 µM) | 0.3 (≈ 0.496 µM) | Non-toxic | 97.67 | 2 | 300 | 16.84
O=Cc1cn(-c2ccc(Br)cc2)nc1-c1ccc([N+](=O)[O-])cc1 | – | – | – | 4.84 (≈ 13 µM) | 2.03 (≈ 5.45 µM) | – | 59.3 | 35 | – | 8.71
Cc1ccc(-n2cc(/C=N/NC(=S)Nc3ccccc3)c(-c3ccc([N+](=O)[O-])cc3)n2)cc1 | Non-toxic | Non-toxic | 37.8 | 0.0241 (≈ 0.0528 µM) | 0.23 (≈ 0.504 µM) | Non-toxic | 94.19 | 5 | 300 | 14
Cc1ccc(-c2nn(-c3ccc(Br)cc3)cc2C=O)cc1 | – | – | – | 3.11 (≈ 9.12 µM) | 1.82 (≈ 5.33 µM) | – | 65.11 | 30 | – | 8.4
Cc1ccc(-c2nn(-c3ccc(C)cc3)cc2/C=C/C(=O)c2ccccc2)cc1 | – | – | – | 4 (≈ 10.6 µM) | 2.88 (≈ 7.61 µM) | – | 69.77 | 26 | – | 11.6
Cc1ccc(-c2nn(-c3ccc(Br)cc3)cc2/C=N/N=c2/scc(-c3ccc(Br)cc3)n2-c2ccccc2)cc1 | – | – | – | 4.06 (≈ 6.07 µM) | 2.21 (≈ 3.3 µM) | – | 83.72 | 14 | – | 11.22
O=[N+]([O-])c1ccc(-c2nn(-c3ccc(Br)cc3)cc2/C=N/N=c2/scc(-c3ccc(Br)cc3)n2-c2ccccc2)cc1 | – | – | – | 2.9 (≈ 4.14 µM) | 1.07 (≈ 1.53 µM) | – | 67.44 | 28 | – | 12.26
CC(=O)N1N=C(c2ccccc2)CC1c1cn(-c2ccc(C)cc2)nc1-c1ccc(C)cc1 (stereo not given) | – | – | – | 3.05 (≈ 7.01 µM) | 2.31 (≈ 5.32 µM) | – | 79.07 | 18 | – | 10.08
CC(=O)N1N=C(c2ccccc2)CC1c1cn(-c2ccc(Br)cc2)nc1-c1ccc([N+](=O)[O-])cc1 (stereo not given) | – | – | – | 1.09 (≈ 2.05 µM) | 0.89 (≈ 1.68 µM) | – | 69.77 | 26 | – | 6.62
Cc1ccc(-c2nn(-c3ccc(C)cc3)cc2/C=N/N=C2/SCC(=O)N2c2ccccc2)cc1 | – | – | – | 0.882 (≈ 1.89 µM) | 0.58 (≈ 1.25 µM) | – | 88.37 | 10 | – | 10.64
CC(=O)N(C1=NN(C(C)=O)C(c2cn(-c3ccc(C)cc3)nc2-c2ccc([N+](=O)[O-])cc2)S1)c1ccccc1 (stereo not given) | – | – | – | 0.846 (≈ 1.57 µM) | 1.21 (≈ 2.24 µM) | – | 79.07 | 18 | – | 10.4
